# Assay results as given in ChEMBL document CHEMBL1122293, “Synthesis, evaluation of chemical reactivity, and murine antineoplastic activity of 2-hydroxy-5-(3,4-dichlorophenyl)-6,7-bis(hydroxymethyl)-2,3-dihydro-1H- pyrrolizine bis(2-propylcarbamate) and 2-acyloxy derivatives as potential water-soluble prodrugs” (J Med Chem, 1983).
# Legend:
# B16 [1] = assay: No. of cures on day 60 at 10 mg/kg (ip) against B16 melanocarcinoma in mice; format: functional, Mus musculus
# Method in brief: (§1)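 Female BDF1 mice given ip 0.5 mL of tumor brei (1.0 g tissue per 10 mL). Nine daily ip doses beginning 24 h later, as Klucel suspensions or a water/Tween-80 suspension. Acute toxicity scored day 5; survival read day 60. Cures counted per 10-animal group at day 60; weight difference reported as treated minus control (g).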
# B16 [2] = assay: No. of cures on day 60 at 20 mg/kg (ip) against B16 melanocarcinoma in mice; format: functional, Mus musculus; method in brief: as §1
# B16 [3] = assay: No. of cures on day 60 at 40 mg/kg (ip) against B16 melanocarcinoma in mice; format: functional, Mus musculus; method in brief: as §1
# B16 [4] = assay: No. of cures on day 60 at 5 mg/kg (ip) against B16 melanocarcinoma in mice; format: functional, Mus musculus; method in brief: as §1
# B16 [5] = assay: No. of cures on day 60 at 80 mg/kg (ip) against B16 melanocarcinoma in mice; format: functional, Mus musculus; method in brief: as §1
# B16 [6] = assay: Median survival time of test animals compared to controls at 10 mg/kg (ip) against B16 melanocarcinoma in mice; format: functional, Mus musculus
# Method in brief: (§2)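 Female BDF1 mice received B16 tumor brei ip (0.5 mL of 1.0 g tissue per 10 mL). From 24 h later they got nine daily ip doses, suspended in Klucel or water/Tween-80. Acute toxicity was assessed on day 5 and survival was evaluated on day 60. The value is median survival as % T/C, with 10 mice per group and a positive control run in parallel.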
# B16 [7] = assay: Median survival time of test animals compared to controls at 20 mg/kg (ip) against B16 melanocarcinoma in mice; format: functional, Mus musculus; method in brief: as §2
# B16 [8] = assay: Median survival time of test animals compared to controls at 40 mg/kg (ip) against B16 melanocarcinoma in mice; format: functional, Mus musculus; method in brief: as §2
# B16 [9] = assay: Median survival time of test animals compared to controls at 5 mg/kg (ip) against B16 melanocarcinoma in mice; format: functional, Mus musculus; method in brief: as §2
# B16 [10] = assay: Median survival time of test animals compared to controls at 80 mg/kg (ip) against B16 melanocarcinoma in mice; format: functional, Mus musculus; method in brief: as §2
# B16 [11] = assay: Weight difference at 10 mg/kg (ip)against B16 melanocarcinoma in mice; format: functional, Mus musculus; method in brief: as §1
# B16 [12] = assay: Weight difference at 20 mg/kg (ip) against B16 melanocarcinoma in mice; format: functional, Mus musculus; method in brief: as §1
# B16 [13] = assay: Weight difference at 40 mg/kg (ip)against B16 melanocarcinoma in mice; format: functional, Mus musculus; method in brief: as §1
# B16 [14] = assay: Weight difference at 5 mg/kg (ip)against B16 melanocarcinoma in mice; format: functional, Mus musculus; method in brief: as §1
# B16 [15] = assay: Weight difference at 80 mg/kg (ip) against B16 melanocarcinoma in mice; format: functional, Mus musculus; method in brief: as §1
# P388 [16] = assay: Weight difference at 50 mg/kg (ip)against P388 Lymphocytic Leukemia in mice; format: functional, Mus musculus
# Method in brief: (§3)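 Male CDF1 mice given 6×10^6 leukemia cells ip. Five daily ip doses beginning 24 h later, as Klucel suspension or aqueous solution. Acute toxicity on day 5; survival assessed on day 30. Weight difference reported as treated minus control (g).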
# P388 [17] = assay: Weight difference at 6.25 mg/kg (ip)against P388 Lymphocytic Leukemia in mice; format: functional, Mus musculus; method in brief: as §3
# P388 [18] = assay: Median survival time of test animals compared to controls at 100 mg/kg (ip) against P388 Lymphocytic Leukemia in mice; format: functional, Mus musculus
# Method in brief: (§4)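 P388 leukemia cells were inoculated ip into male CDF1 mice. Treatment began 24 h later, given ip as five daily doses, either as a Klucel (hydroxypropylcellulose) suspension or as an aqueous solution. Acute toxicity was assessed on day 5 and results were read on day 30. The value is median survival of treated versus control mice, as % T/C.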
# P388 [19] = assay: Median survival time of test animals compared to controls at 12.5 mg/kg (ip) against P388 Lymphocytic Leukemia in mice; format: functional, Mus musculus
# Method in brief: (§5)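 P388 leukemia cells inoculated ip into male CDF1 mice; ip treatment started 24 h later, five daily doses, as Klucel (hydroxypropylcellulose) suspension or aqueous solution. Acute toxicity on day 5. Day-30 median survival of treated versus control mice expressed as % T/C. Weight difference is treated minus control, in grams.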
# P388 [20] = assay: Median survival time of test animals compared to controls at 25 mg/kg (ip) against P388 Lymphocytic Leukemia in mice; format: functional, Mus musculus; method in brief: as §4
# P388 [21] = assay: Median survival time of test animals compared to controls at 50 mg/kg (ip) against P388 Lymphocytic Leukemia in mice; format: functional, Mus musculus; method in brief: as §4
# P388 [22] = assay: Median survival time of test animals compared to controls at 6.25 mg/kg (ip) against P388 Lymphocytic Leukemia in mice; format: functional, Mus musculus; method in brief: as §4
# P388 [23] = assay: Log of the tumor cell population at the end of treatment at 100 mg/kg (ip) against P388 Lymphocytic Leukemia in mice; format: functional, Mus musculus
# P388 [24] = assay: Log of the tumor cell population at the end of treatment at 12.5 mg/kg (ip) against P388 Lymphocytic Leukemia in mice; format: functional, Mus musculus
# P388 [25] = assay: Log of the tumor cell population at the end of treatment at 25 mg/kg (ip) against P388 Lymphocytic Leukemia in mice; format: functional, Mus musculus
# P388 [26] = assay: Log of the tumor cell population at the end of treatment at 50 mg/kg (ip) against P388 Lymphocytic Leukemia in mice; format: functional, Mus musculus
# P388 [27] = assay: Log of the tumor cell population at the end of treatment at 6.25 mg/kg (ip) against P388 Lymphocytic Leukemia in mice; format: functional, Mus musculus
# P388 [28] = assay: Weight difference at 25 mg/kg (ip)against P388 Lymphocytic Leukemia in mice; format: functional, Mus musculus; method in brief: as §3
# P388 [29] = assay: Weight difference at 100 mg/kg (ip)against P388 Lymphocytic Leukemia in mice; format: functional, Mus musculus; method in brief: as §3
# P388 [30] = assay: Weight difference at 12.5 mg/kg (ip)against P388 Lymphocytic Leukemia in mice; format: functional, Mus musculus; method in brief: as §5
# [31] = Water solubility of the compound; format: ADME; conditions: read-out: S
# Method in brief: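 Excess bis(carbamate) (30-60 mg) in 2 mL distilled water, vortexed 10 min, filtered through Teflon wool and diluted. UV absorbance read at 291 nm. Concentration from a linear Beer's law calibration made with a salt standard (r = 0.998).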
smiles,measurement,setting,value
CC(C)NC(=O)OCc1c(COC(=O)NC(C)C)c(-c2ccc(Cl)c(Cl)c2)n2c1CC(O)C2 (configuration not stated),Cures,B16 [1],0
same,Cures,B16 [2],0
same,Cures,B16 [3],4
same,Cures,B16 [4],0
same,Cures,B16 [5],0
same,T/C,B16 [6],143%
same,T/C,B16 [7],196%
same,T/C,B16 [8],223%
same,T/C,B16 [9],129%
same,T/C,B16 [10],101%
same,Weight change,B16 [11],0.2 g
same,Weight change,B16 [12],0 g
same,Weight change,B16 [13],-0.9 g
same,Weight change,B16 [14],0.1 g
same,Weight change,B16 [15],-2.4 g
same,Weight change,P388 [16],-5.6 g
same,Weight change,P388 [17],-2.1 g
same,T/C,P388 [18],166%
same,T/C,P388 [19],147%
same,T/C,P388 [20],145%
same,T/C,P388 [21],150%
same,T/C,P388 [22],140%
same,Log cell kill,P388 [23],2.16
same,Log cell kill,P388 [24],0.62
same,Log cell kill,P388 [25],0.46
same,Log cell kill,P388 [26],0.85
same,Log cell kill,P388 [27],0.08
same,Weight change,P388 [28],-3.8 g
same,Weight change,P388 [29],-6.3 g
same,Weight change,P388 [30],-2.7 g
same,solubility,[31],40.2 µM
same,half-life,Half life was determined,31 min
